High-throughput results deposited in PubChem BioAssay by several laboratories.
Most compounds without a hit are left out; they make up all but 4.1% or so of the library.
hERG rescue = compounds protecting human hERG from proarrhythmic drug block; CHO-hERG, FluxOR thallium flux, dofetilide IC70 present; Q12809; 310,000 tested, 0.51% active; AID 1511; activation (rescue from dofetilide block), less the hit threshold, % at 10 µM;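 active = activation above the mean of controls blocked by dofetilide plus 5 SD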;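 note: thallium influx through hERG after potassium depolarization seen as dye fluorescence rise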
KCNQ1 inh = human KCNQ1 channel inhibition. P51787. CHO-K1 KCNQ1, FluxOR thallium flux fluorescence; active compounds read high. B-score at 10 µM. 310,000 tested, 1.3% active;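 active = compounds whose thallium flux B-score, printed positive for inhibition, exceeds three library SD while starting fluorescence stays within three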;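 note: channel opened by potassium depolarization with thallium stimulus after 20 min compound exposure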
KCNK9 block = human KCNK9 channel inhibition; Q9NPC2; HEK293 KCNK9, FluxOR thallium flux fluorescence; active compounds read low; B-score at 10 µM; 310,000 tested, 1.2% active; AID 488922;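 active = ratio B-score over 3 SD below the library mean, with starting fluorescence within 5 SD of its mean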;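 note: negative B-score means less thallium flux so channel inhibition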
KCNQ1 pot = potentiators or activators of human KCNQ1 potassium channel | P51787 | CHO-K1 KCNQ1, thallium flux FluxOR fluorescence; active compounds read high | B-score at 10 µM | 310,000 tested, 0.35% active | AID 2648;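 active = fluorescence ratio B-score, a plate-corrected score, at least three library SD, with initial intensity B-score within 5 SD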
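Assay system: CHO-K1 cells stably expressing KCNQ1. Medium: assay buffer for compound exposure, DMSO matched across wells. Timing: 37 °C overnight plating, 90-min dark dye load, 20-min compound pretreatment. Signal: kinetic FluxOR fluorescence, 10 s baseline plus 110 s post-stimulus.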
KCC2 mod = modulates chloride dependent transport by human KCC2. Q9H2X9. KCC2 cells, thallium flux FluoZin-2 fluorescence. B-score of Tl+ flux slope (higher = more flux/activation; lower = inhibition) at 10 µM. 190,000 tested, 2.2% active. AID 1456;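 active = thallium flux slope and its plate-corrected score both differing from the plate sample mean at a set confidence after two filtering rounds, in either direction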;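 note: slope of fluorescence scaled to starting intensity during 10 to 20 s after thallium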
KCNK3 block = human KCNK3 channel inhibition, primary screen. O14649. CHO-KCNK3 thallium flux, FluxOR fluorescence; active compounds read low. B-score at 10 µM. 340,000 tested, 0.84% active. AID 602410;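 active = B-score under library mean minus 4 SD, starting fluorescence ratio at most library mean plus 5 SD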;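 note: more negative B-score means stronger inhibition of thallium flux through KCNK3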
* marks the source's active call; other numbers are inactive results; i = inactive; x = not tested or not shown.

SMILES | hERG rescue | KCNQ1 inh | KCNK9 block | KCNQ1 pot | KCC2 mod | KCNK3 block
Cc1c(C(=O)NCCC2=CCCCC2)oc2ccc(S(=O)(=O)N3CCC4(CC3)OCCO4)cc12 | -21 | i | i | i | -1.1 | -9.1*
CCCCc1nc2sc3c(SCCN(C)C)ncnc3c2c2c1CCC2 | -6 | i | i | 21* | 1.9 | i
COc1ccc(NC(=O)C(=O)NNC(=O)COc2ccc(Cl)cc2)c(OC)c1 | 16* | i | i | 69* | x | i
Cc1onc(-c2c(Cl)cccc2Cl)c1C(=O)N1CCc2ccccc21 | -16 | i | i | i | -0.098 | i
O=C(c1cc2ccccc2oc1=O)N(Cc1ccco1)C1CCS(=O)(=O)C1 (centres undefined) | -1 | i | i | i | -4.7* | i
CC(C)CC1c2[nH]c3ccccc3c2CCN1CCCn1cccn1 (centres undefined) | -10 | i | i | i | x | i
O=C(CSc1ncnc2sc3c(c12)CCC3)NCC1CCCO1 (centres undefined) | -6 | i | i | i | x | i
CCCCCCCCN1[C@@H](CC(=O)OCC)c2ccc(C(F)(F)F)cc2S1(=O)=O | -2 | 6* | i | i | x | i
COc1ccccc1C(O)(c1ccccc1)c1ccccc1OC | x | x | x | x | x | -10*
COC(=O)/C(C#N)=C/c1c[nH]c2ccccc12 | -7 | i | i | i | -1.8 | i
S=c1[nH]nc(-c2cc3ccccc3o2)n1Cc1ccccc1 | -5 | i | i | i | 28* | i
CC1CCCN(S(=O)(=O)c2ccc(C(=O)Nc3nnc(-c4ccccn4)o3)cc2)C1 (centres undefined) | -12 | i | i | i | -0.13 | i
CC(C)OCCCn1c(=S)[nH]c2cc3c(cc2c1=O)OCO3 | -15 | i | i | i | 12* | i
O=C(c1cc(-c2ccccc2Cl)nc2ccccc12)N1CCN(c2ccccc2O)CC1 | -26 | 6* | i | i | x | i
Cc1cccc(NC(=S)NC(=O)c2cc(-c3ccccc3)nc3ccccc23)c1 | 6.1* | i | i | 18* | 8.5* | i
COc1ccc(-c2cn3cc(C(=O)NN)ccc3n2)cc1 | 5.2* | i | i | i | 0.23 | i
CNC(=O)COC(=O)c1ccccc1C(=O)c1ccc(Cl)c([N+](=O)[O-])c1 | -35 | 6* | i | i | -1.2 | i
Cn1c(C(=O)N2CCc3ccccc3C2)cc2oc3ccccc3c21 | -2 | i | i | i | -1 | i
Cc1cc(CNC(=O)[C@H](C)[C@@H]2C[C@@]2(C)[C@@H](NC(=O)OCc2ccccc2)c2ccccc2)nn1C | x | x | x | x | -0.079 | i
COc1cccc(C(C)NC(=O)Nc2cccc(C(F)(F)F)c2)c1 (centres undefined) | -7 | i | -6.8* | i | -0.36 | i
O=[N+]([O-])/C=C/c1cc2ccccc2[nH]1 | -9 | 6* | i | i | -1.2 | i
CCOc1ccc(S(=O)(=O)N2CCN(C(=S)NCc3ccccc3)CC2)cc1 | -11 | i | i | i | -1 | i
CCN(CC)c1ccc2cc(NC(=O)CCC(=O)O)c(=O)oc2c1 | -26 | 14* | i | i | i | i
Cc1nnc(-c2ccco2)c2cn(-c3cccc(Br)c3)nc12 | -3 | i | i | i | -2 | i
CC1(C)C(N(O)C(=O)Nc2ccccc2)N(c2cccc(Cl)c2)C(=O)N1O (centres undefined) | -10 | i | i | i | 0.26 | i
SMILES | hERG rescue | KCNQ1 inh | KCNK9 block | KCNQ1 pot | KCC2 mod | KCNK3 block
CN(C)S(=O)(=O)c1ccc(N2CCCC2)c(C(=O)NNC(=O)COc2ccc(Cl)cc2)c1 | -15 | i | i | i | x | i
O=C(NNC1=NC2(CCCC2)Cc2ccccc21)c1cccnc1 | -8 | i | i | i | -0.16 | i
Cn1c(SCC(=O)Nc2ccccc2)nc(O)cc1=O | -14 | i | i | i | 1 | i
O=C(Nn1c(C2CCCCC2)nc2ccccc2c1=O)c1ccc(Cl)c([N+](=O)[O-])c1 | -12 | 9* | i | i | -1.7 | i
O=C(N/N=C/c1c(O)ccc2ccccc12)c1ccc(Br)o1 | -15 | 6* | i | i | x | i
COc1ccc(-n2c(=S)[nH]c3ccccc32)cc1 | -12 | i | i | i | 23* | i
Cc1ccc(NC(=S)N=Nc2c(O)n(C)c3ccc(S(=O)(=O)N4CCOCC4)cc23)cc1 | -4 | i | i | i | 9.6* | i
N/C(=N\O)c1ccc(NC(=O)c2cccs2)cc1 | 46* | i | i | i | 0.71 | i
CCc1nc(N(CC)CC)c2oc3ccccc3c2n1 | -10 | i | i | i | -2.4 | i
Cc1cccc(N2CCN(C(=O)CSc3ccc4c(c3)OCCO4)CC2)c1C | x | x | x | x | x | i
Cc1c(CCOC(=O)CC23CC4CC(CC(C)(C4)C2)C3)sc[n+]1CC(=O)c1ccccc1 | -18 | 11* | i | i | 0.51 | i
COc1ccc([C@H]2/C=C\CN(S(=O)(=O)c3ccc4ccccc4c3)[C@@H](C)C(=O)N2Cc2ccc(F)cc2)cc1 | -18 | i | -7.8* | i | x | i
O=C(CN1C(=O)S/C(=C\c2ccc(Cl)cc2)C1=O)NCCCn1ccnc1 | -11 | i | i | i | x | i
CC(=O)N1c2ccc(S(=O)(=O)N3CCCC(C(=O)NC4CCCC(C)C4C)C3)cc2CC1C (centres undefined) | -9 | i | i | i | x | i
Cc1ccc(-c2n[nH]c(=S)n2/N=C/c2cccs2)cc1 | -4 | i | i | i | 18* | i
CC(C)NC(=S)NC(c1ccccc1)(c1ccccc1)c1ccccc1 | -4 | 10* | i | i | x | i
Cc1cc(N/N=C/c2cccc([N+](=O)[O-])c2)nc(-n2nc(C)cc2C)n1 | -4 | i | i | i | 0.18 | i
Nc1cccc(N2C(=O)c3cccc4c(N)ccc(c34)C2=O)c1 | -20 | 11* | i | i | x | i
COc1cc(C)c(NC(=S)Nc2ccc(Cl)c(Cl)c2)cc1OC | -18 | 6* | i | i | 0.88 | i
COc1ccccc1C(=O)NNC(=O)C(=O)Nc1ccc(C)c(Cl)c1 | 61* | i | i | 94* | x | i
COC(=O)c1sc(NC(=S)NC(=O)c2ccccc2Cl)nc1C | 4 | i | i | i | 50* | i
